# Assay results pooled from the literature.
# Compare with care: the assays were run in different laboratories.
# Target: MAP kinase-activated protein kinase 5 (MAPKAPK5, Homo sapiens, UniProt Q8IW41)
SMILES,observed,mode,method,tested at,quantity,result
Cc1cc(-n2nc(Cc3cc(F)cc(C(F)(F)F)c3)nc2C)ccc1C(N)=O,cell-free assay,,competition with immobilised ligand,1 µM,remaining binding,100%
FC(F)c1nc2ccccc2n1-c1nc(N2CCOCC2)nc(N2CCOCC2)n1,enzyme activity,inhibitor,,10 µM,remaining activity,82%
COc1cc(Nc2cnc(C#N)c(O[C@H](C)CN(C)C)n2)ncc1-c1cnn(C)c1,enzyme activity,inhibitor,radiometric,10 µM,remaining activity,97%
CC/C(=N\NC(=O)NCc1cccc(O)c1)c1ccc(O)c(C)c1O,enzyme activity,inhibitor,,0.1 µM,inhibition,-8%
CC1=C(C#N)C(c2ccc3c(c2)c(NC(=O)c2ccccc2C)nn3C)C(C#N)=C(C)N1,cell-free assay,,competition with immobilised ligand,1 µM,remaining binding,100%
C=CC(=O)Nc1cc(Nc2nccc(Nc3cc(Cl)c(F)cc3C(C)(C)O)n2)c(OC)cc1N1CC[C@@H](N(C)C)C1,enzyme activity,inhibitor,,1 µM,inhibition,19%
CN(C)c1ncnc(-c2ccc3nc(Nc4cc(CN5CCN(C(=O)CC(F)(F)F)CC5)ccn4)[nH]c3c2)c1Cl,cell-free assay,,competition with immobilised ligand,1 µM,remaining binding,96%
COc1cc2ncnc(Nc3ccc(Oc4ccccc4)cc3C)c2cc1OC,enzyme activity,inhibitor,,1 µM,inhibition,3%
Cc1ccc(C(=O)NCc2ccsc2)cc1C#Cc1cn(C(C)C)c2ncnc(N)c12,enzyme activity,inhibitor,,1 µM,activity vs control,92%
Cc1sc(C(=O)NC2COC2)cc1-n1cc(NC(=O)Nc2c(F)cccc2Cl)cn1,enzyme activity,inhibitor,,10 µM,remaining activity,96.5%
O=C1NC(=O)c2cc(Nc3ccc(F)cc3)c(Nc3ccc(F)cc3)cc21,cell-free assay,,,0.5 µM,remaining signal,93.4%
CO[C@@H](C)c1c(Nc2ccc([C@@H](N(C)C(=O)C3CCS(=O)(=O)CC3)C(F)(F)F)cc2)cnc2cc(Cl)nn12,cell-free assay,,competition with immobilised ligand,1 µM,remaining binding,100%
CCN(CC)c1ccc(C2=NNC(=O)CC2C)cc1[N+](=O)[O-] (stereo not drawn),enzyme activity,inhibitor,,10 µM,remaining activity,104%
CC(C)c1ccc(NC(=O)c2cccs2)c(-c2nc3ccccc3[nH]c2=O)c1,enzyme activity,inhibitor,,1 µM,activity vs control,106%
CC(C)(O)[C@H]1CC[C@H](Nc2ccc3ncc(-c4cccc(C(F)(F)F)c4)n3n2)CC1,enzyme activity,inhibitor,,1 µM,remaining activity,105%
Cn1cnc(Br)c1C1=CN(c2ncnc3[nH]cnc23)CCS1,enzyme activity,inhibitor,radiometric,50 nM,inhibition,20.3%
CNCc1ccc(-c2cc(-c3nc(-c4ccc(S(=O)(=O)C(C)C)cc4)cnc3N)on2)cc1,enzyme activity,inhibitor,,2 µM,inhibition,0%
CNc1cccc2cc(C(=O)Nc3ccc(C(=O)O)cc3)c(=O)[nH]c12,enzyme activity,inhibitor,,10 µM,inhibition,20%
C[C@@H]1CCN(C(=O)CC#N)C[C@@H]1N(C)c1ncnc2[nH]ccc12,cell-free assay,inhibitor,,0.5 µM,remaining signal,97.3%
Nc1nc(NC2CCCCC2)sc1C(=O)c1ccccc1,enzyme activity,inhibitor,,10 µM,remaining activity,96%
COc1ccc2cc(OCC3(C(=O)O)CN(C(=O)c4ccc(F)cc4)C3)ccc2c1,cell-free assay,,competition with immobilised ligand,1 µM,remaining binding,76%
CNC(=O)c1cc(Oc2ccc(NC(=O)Nc3ccc(Cl)c(C(F)(F)F)c3)cc2)ccn1,enzyme activity,inhibitor,,0.3 µM,inhibition,18%
O=C(CSc1nc2nccnc2c(=O)n1CCc1ccccc1)Nc1nccs1,enzyme activity,inhibitor,,10 µM,inhibition,-2%
CC(C)(C)c1nc(-c2cccc(NS(=O)(=O)c3c(F)cccc3F)c2F)c(-c2ccnc(N)n2)s1,enzyme activity,inhibitor,radiometric,1 µM,remaining activity,37%
COCCOc1nc(-c2ccc(Cl)nc2)nc2c1CN(C(=O)c1ncn3ccccc13)CC2,cell-free assay,,competition with immobilised ligand,0.1 µM,remaining binding,100%
O=C(Nc1cnn(-c2csc(C(=O)NC3COC3)c2)c1)Nc1c(F)cccc1Cl,enzyme activity,inhibitor,,5 µM,remaining activity,99.7%
Cc1nc(C2CCN(C(=O)c3ccc(OC(F)(F)F)cc3N)CC2)c2ncc(N3CCN(C)CC3)cc2n1,cell-free assay,,competition with immobilised ligand,1 µM,remaining binding,94%
FC(F)(F)Oc1cccc(-c2cnc3ccc(-c4ccncc4)nn23)c1,enzyme activity,inhibitor,radiometric,1 µM,activity vs control,85%
CCN(CC)CCNC(=O)c1c(C)[nH]c(/C=C2\C(=O)Nc3ccc(F)cc32)c1C,cell-free assay,,,0.5 µM,remaining signal,82.7%
CN([C@@H]1CCc2c(CC(=O)O)c3cc(S(C)(=O)=O)ccc3n2C1)S(=O)(=O)c1ccc(F)cc1,cell-free assay,,competition with immobilised ligand,1 µM,remaining binding,100%
CN(c1ncccc1CNc1nc(Nc2ccc3c(c2)CC(=O)N3)ncc1C(F)(F)F)S(C)(=O)=O,enzyme activity,inhibitor,,1 µM,inhibition,0%
Cc1ccc(NC(=O)c2ccc(C)c(C(F)(F)F)c2)cc1C#Cc1nn(C2CCC(O)CC2)c2ncnc(N)c12 (stereo not drawn),cell-free assay,,,10 µM,remaining signal,77%
Cc1ccc(Nc2nccc(N(C)c3ccc4c(C)n(C)nc4c3)n2)cc1S(N)(=O)=O,enzyme activity,inhibitor,,10 µM,inhibition,4%
